Key:
CEM-SS [1] = assay: Using the XTT assay for cell viability, inhibitory concentration to protect human lymphoblastoid CEM-SS cells from the cytopathic effects of HIV-1 (RF strain) was determined; assay type: functional, cell-based
How it was run: (§1)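 Values reported as averages of quadruplicate determinations.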

CEM-SS [2] = assay: Using the XTT assay for cell viability, effective concentration to protect human lymphoblastoid CEM-SS cells from the cytopathic effects of HIV-1 (RF strain) was determined; assay type: functional, cell-based; how it was run: as §1
[3] = Ratio of inhibitory concentration to that of effective concentration for protection of CEM-SS cells from cytopathic effects of HIV-1 (RF strain); assay type: functional
How it was run: (§2)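 In vitro therapeutic index taken as IC50 divided by EC50.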

CEM-SS [4] = assay: Using the XTT assay for cell viability, inhibitory concentration to protect human lymphoblastoid CEM-SS cells from the cytopathic effects of HIV-1 (RF strain) was determined; c - not measurable; assay type: functional, cell-based; how it was run: as §1
CEM-SS [5] = assay: Using the XTT assay for cell viability, effective concentration to protect human lymphoblastoid CEM-SS cells from the cytopathic effects of HIV-1 (RF strain) was determined; c - not measurable; assay type: functional, cell-based; how it was run: as §1
CEM-SS [6] = assay: (§3) Using the XTT assay for cell viability, effective concentration to protect human lymphoblastoid CEM-SS cells from the cytopathic effects of HIV-1 (RF strain) was determined; d - Not independently evaluated; not stable under assay conditions; rapidl y converts to active compound 2 under assay conditions.; assay type: functional, cell-based
CEM-SS [7] = assay: as §3, with “inhibitory” for “effective”, “rapid ly” for “rapidl y”; assay type: functional, cell-based
CEM-SS [8] = assay: Using the XTT assay for cell viability, inhibitory concentration to protect human lymphoblastoid CEM-SS cells from the cytopathic effects of HIV-1 (RF strain) was determined; c - not measurabel; assay type: functional, cell-based; how it was run: as §1
CEM-SS [9] = assay: Using the XTT assay for cell viability, effective concentration to protect human lymphoblastoid CEM-SS cells from the cytopathic effects of HIV-1 (RF strain) was determined; c - not measurabel; assay type: functional, cell-based; how it was run: as §1
CEM-SS [10] = assay: Ratio of inhibitory concentration to that of effective concentration for protection of CEM-SS cells from cytopathic effects of HIV-1 (RF strain); not measurable; assay type: functional, cell-based; how it was run: as §2

Structure (SMILES) | IC50 (CEM-SS [1]) | EC50 (CEM-SS [2]) | TI [3] | other results
CCCc1cc(=O)oc2c3c(c4c(c12)OC(C)(C)CC4)O[C@H](C)[C@@H](C)[C@@H]3O | 5.2 µM | 0.2 µM | 23 | –
CCCc1cc(=O)oc2c3c(c4c(c12)OC(C)(C)C=C4)O[C@@H](C)[C@H](C)[C@@H]3N=[N+]=[N-] | 5.9 µM | 1.6 µM | 4 | –
CCCc1cc(=O)oc2c3c(c4c(c12)OC(C)(C)CC4)O[C@@H](C)[C@H](C)C3=O | 7.9 µM | 0.37 µM | 21 | –
CCCc1cc(=O)oc2c3c(c4c(c12)OC(C)(C)C=C4)O[C@@H](C)[C@H](C)[C@@H]3O [COSTATOLIDE] | 5.9 µM | 0.2 µM | 31 | –
CCCc1cc(=O)oc2c3c(c4c(c12)OC(C)(C)CC4)O[C@@H](C)[C@H](C)[C@@H]3O [7,8-DIHYDROCALANOLIDE B] | 8.2 µM | 0.2 µM | 41 | –
CCCc1cc(=O)oc2c3c(c4c(c12)OC(C)(C)CC4)O[C@H](C)C(C)=C3 | – | – | – | IC50 (CEM-SS [4]): Not measurable; EC50 (CEM-SS [5]): Not measurable
CCCc1cc(=O)oc2c3c(c4c(c12)OC(C)(C)C=C4)O[C@@H](C)[C@H](C)[C@@H]3F | – | – | – | EC50 (CEM-SS [6]): Not independently evaluated; IC50 (CEM-SS [7]): Not independently evaluated
CCCc1cc(=O)oc2c3c(c4c(c12)OC(C)(C)C=C4)O[C@H](C)[C@@H](C)[C@@H]3O [CALANOLIDE A] | 7.3 µM | 0.18 µM | 40 | –
CCCc1cc(=O)oc2c3c(c4c(c12)OC(C)(C)C=C4)O[C@@H](C)[C@H](C)C3=O | 8.5 µM | 0.4 µM | 24 | –
CCCc1cc(=O)oc2c3c(c4c(c12)OC(C)(C)C=C4)O[C@@H](C)[C@H](C)[C@H]3O [(-)-CALANOLIDE A] | – | – | – | IC50 (CEM-SS [8]): Not measurable; EC50 (CEM-SS [9]): Not measurable
CCCc1cc(=O)oc2c3c(c4c(c12)OC(C)(C)CC4)O[C@@H](C)[C@H](C)[C@@H]3N | 5.8 µM | 0.6 µM | 10 | –
CCCc1cc(=O)oc2c3c(c4c(c12)OC(C)(C)C=C4)O[C@@H](C)[C@H](C)[C@@H]3S | > 150 µM | 8.4 µM | – | TI (CEM-SS [10]): Not measurable
CCCc1cc(=O)oc2c3c(c4c(c12)OC(C)(C)C=C4)O[C@H](C)[C@@H](C)C3=O | 9.3 µM | 0.15 µM | 62 | –
